According to ChEMBL document CHEMBL4004850, “Rational design of reversible inhibitors for trehalose 6-phosphate phosphatases” (Eur J Med Chem, 2017):

Experiments:
[1] = target: T1, Trehalose-phosphatase (Brugia malayi) (UniProt A8NS89); test: Inhibition of Brugia malayi T6PP using T6P as substrate assessed as fraction of enzyme unbound with compound by measuring ratio of initial velocities of T6P substrate hydrolysis in presence and absence of compound at 1 mM […] by BioMol green dye based HTS assay
T1 sequence (whole entry): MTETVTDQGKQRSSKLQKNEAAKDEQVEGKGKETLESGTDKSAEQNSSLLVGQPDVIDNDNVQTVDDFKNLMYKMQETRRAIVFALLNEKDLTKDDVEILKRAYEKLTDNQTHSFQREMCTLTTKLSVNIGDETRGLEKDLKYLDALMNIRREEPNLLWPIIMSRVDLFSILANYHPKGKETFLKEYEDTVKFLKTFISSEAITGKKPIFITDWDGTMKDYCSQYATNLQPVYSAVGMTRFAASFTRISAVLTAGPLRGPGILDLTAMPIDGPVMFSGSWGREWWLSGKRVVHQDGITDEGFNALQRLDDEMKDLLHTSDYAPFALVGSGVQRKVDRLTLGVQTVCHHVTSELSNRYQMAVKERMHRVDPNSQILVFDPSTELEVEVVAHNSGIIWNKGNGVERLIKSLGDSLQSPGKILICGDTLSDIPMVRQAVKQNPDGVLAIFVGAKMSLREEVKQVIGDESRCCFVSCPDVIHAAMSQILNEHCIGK

[2] = tested on: Shigella boydii; test: Inhibition of Shigella boydii T6PP using T6P as substrate assessed as fraction of enzyme unbound with compound by measuring ratio of initial velocities of T6P substrate hydrolysis in presence and absence of compound at 1 mM after 5 mins by BioMol green dye based HTS assay
Outline: (§1)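 Freshly purified St-T6PP or Sb-T6PP (5–25 nM) in 50 mM Hepes pH 7.5, 25 mM NaCl, 2 mM MgCl₂, 5% glycerol at 25 °C. T6P at half saturation (Km) for each enzyme. Hydrolysis rate was compared with and without 1 mM inhibitor; phosphate read at 625 nm after 30 min incubation. The ratio VI/V gives the fraction of enzyme not inhibitor-bound.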

[3] = tested on: Ascaris suum; test: Inhibition of Ascaris suum T6PP using T6P as substrate assessed as fraction of enzyme unbound with compound by measuring ratio of initial velocities of T6P substrate hydrolysis in presence and absence of compound at 1 mM after 5 mins by BioMol green dye based HTS assay
Outline: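 T6P is at half saturation ([T6P] = Km), with and without 1 mM inhibitor, at 25 °C. Released phosphate is detected with dye (30 min incubation) by A625. The reported value is V_I/V, the initial-velocity ratio.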

[4] = tested on: Salmonella enterica subsp. enterica serovar Typhimurium; test: Inhibition of Salmonella typhimurium T6PP using T6P as substrate assessed as fraction of enzyme unbound with compound by measuring ratio of initial velocities of T6P substrate hydrolysis in presence and absence of compound at 1 mM after 5 mins by BioMol green dye based HTS assay; outline: as §1
[5] = target: T2, Trehalose-phosphatase (Brugia malayi, UniProt A8NS89); test: Competitive inhibition of Brugia malayi T6PP using T6P as substrate by Lineweaver-Burk plot analysis
T2 sequence (A8NS89 whole entry): T1 sequence (whole entry)
Outline: (§2)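 Continuous phosphate-release assay (EnzChek, MESG/purine nucleoside phosphorylase) at 25 °C. Initial velocities of T6P hydrolysis by T6PP were taken at varied T6P with inhibitor at 0, Ki and 2×Ki. Km and Vmax come from double-reciprocal plots.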

[6] = Inhibition of Salmonella typhimurium T6PP using T6P as substrate by Lineweaver-Burk plot analysis; set-up: species or system Salmonella enterica subsp. enterica serovar Typhimurium; outline: as §2
[7] = Inhibition of Ascaris suum T6PP using T6P as substrate by Lineweaver-Burk plot analysis
[8] = Inhibition of Shigella boydii T6PP using T6P as substrate by Lineweaver-Burk plot analysis; outline: as §2
[9] = tested on: Shigella boydii; test: Inhibition of Shigella boydii T6PP assessed as Km for substrate using T6P as substrate by Lineweaver-Burk plot analysis; outline: as §2
[10] = tested on: Salmonella enterica subsp. enterica serovar Typhimurium; test: Inhibition of Salmonella typhimurium T6PP assessed as Km for substrate using T6P as substrate by Lineweaver-Burk plot analysis; outline: as §2
[11] = tested on: Ascaris suum; test: Inhibition of Ascaris suum T6PP assessed as Vmax for substrate using T6P as substrate by Lineweaver-Burk plot analysis; outline: as §2
[12] = tested on: Shigella boydii; test: Inhibition of Shigella boydii T6PP assessed as Vmax for substrate using T6P as substrate by Lineweaver-Burk plot analysis; outline: as §2
[13] = tested on: Salmonella enterica subsp. enterica serovar Typhimurium; test: Inhibition of Salmonella typhimurium T6PP assessed as Vmax for substrate using T6P as substrate by Lineweaver-Burk plot analysis; outline: as §2
[14] = tested on: Ascaris suum; test: Inhibition of Ascaris suum T6PP assessed as Km for substrate using T6P as substrate by Lineweaver-Burk plot analysis; outline: as §2
[15] = target: T2, Trehalose-phosphatase; test: Reversible competitive inhibition of Brugia malayi T6PP using T6P as substrate by Lineweaver-Burk plot analysis

Structure (SMILES) | Ratio [1] | Ratio [2] | Ratio [3] | Ratio [4] | further results
Nc1ccc(O[C@@H]2O[C@H](COS(=O)(=O)O)[C@@H](O)[C@H](O)[C@H]2O)cc1 | 0.63 | 1.03 | 0.74 | 0.94 | 
O=S(=O)(O)OC[C@H]1O[C@H](O)[C@H](O)[C@@H](O)[C@@H]1O | 0.93 | 0.75 | 0.94 | 0.84 | 
OC[C@H]1O[C@@H](Oc2ccccc2)[C@H](O)[C@@H](O)[C@@H]1O | 1.12 | 0.9 | 1 | 0.87 | 
CO[C@H]1O[C@H](COS(=O)(=O)O)[C@@H](O)[C@H](OCc2ccccc2)[C@H]1O | 0.67 | 0.84 | 1.04 | 0.99 | 
O=S(=O)(O)OC[C@H]1O[C@H](O[C@H]2O[C@H](CO)[C@@H](O)[C@H](O)[C@H]2O)[C@H](O)[C@@H](O)[C@@H]1O | 0.13 | 0.22 | 0.21 | 0.01 | Ki [5]: 80 µM; Ki [6]: 180 µM; Ki [7]: 50 µM; Ki [8]: 330 µM
CCCCCCc1ccc(O[C@H]2O[C@H](COS(=O)(=O)O)[C@@H](O)[C@H](O)[C@H]2O)cc1 |  |  |  |  | Km [9]: 239 µM; Ki [5]: 80 to 82 µM; Km [10]: 394 µM; Vmax [11]: 0.631 µM/s; Vmax [12]: 0.541 µM/s; Vmax [13]: 0.495 µM/s; Km [14]: 353 µM; Ki [6]: 280 µM; Ki [7]: 350 µM; Ki [8]: 78 µM
CCCCCCc1ccc(O[C@@H]2O[C@H](COS(=O)(=O)O)[C@@H](O)[C@H](O)[C@H]2O)cc1 |  |  |  |  | Km [9]: 231 µM; Ki [5]: 200 µM; Vmax [12]: 0.534 µM/s; Ki [6]: > 400 µM; Ki [7]: 200 µM; Ki [8]: 140 µM
O=Cc1cccc(O[C@@H]2O[C@H](COS(=O)(=O)O)[C@@H](O)[C@H](O)[C@H]2O)c1 | 1.05 | 0.81 | 0.78 | 0.95 | 
CCCCCCCCO[C@@H]1O[C@H](COS(=O)(=O)O)[C@@H](O)[C@H](O)[C@H]1O | 0.72 | 0.79 | 0.9 | 0.54 | 
O=S(=O)(O)OC[C@H]1O[C@@H](Oc2ccccc2CO)[C@H](O)[C@@H](O)[C@@H]1O | 0.89 | 0.85 | 0.9 | 0.73 | 
COc1cc(C=O)cc(OC)c1O[C@@H]1O[C@H](COS(=O)(=O)O)[C@@H](O)[C@H](O)[C@H]1O | 0.55 | 1 | 0.94 | 0.96 | 
CO[C@H]1O[C@H](COS(=O)(=O)O)[C@@H](OCc2ccccc2)[C@H](O)[C@H]1O | 0.68 | 0.95 | 0.99 | 0.97 | 
OC[C@H]1O[C@@H](NC(=S)Nc2ccccc2)[C@H](O)[C@@H](O)[C@@H]1O | 0.99 | 0.92 | 0.81 | 1.09 | 
O=S(=O)(O)OC[C@H]1O[C@H](OCc2ccccc2)[C@H](O)[C@@H](O)[C@@H]1O | 0.07 | 0.74 | 0.86 | 0.47 | Ki [5]: 160 µM
O=S(=O)(O)OC[C@H]1O[C@@H](Oc2ccccc2)[C@H](O)[C@@H](O)[C@@H]1O | 0.52 | 0.76 | 0.92 | 0.81 | Ki [15]: 800 to 830 µM
O=S(=O)(O)OC[C@H]1O[C@@H](Oc2cccc3ccccc23)[C@H](O)[C@@H](O)[C@@H]1O | 0.85 | 0.85 | 0.91 | 0.8 | 
OC[C@H]1O[C@@H](n2cc(-c3ccccc3)nn2)[C@H](O)[C@@H](O)[C@@H]1O | 0.85 | 1 | 0.96 | 0.9 | 

Structure (SMILES) | Ratio [1] | Ratio [2] | Ratio [3] | Ratio [4] | further results
OC[C@H]1O[C@H](Oc2ccccc2)[C@H](O)[C@@H](O)[C@@H]1O | 0.96 | 0.86 | 0.97 | 1 | 
CO[C@H]1O[C@H](COS(=O)(=O)O)[C@@H](O)[C@H](O)[C@H]1OCc1ccccc1 | 0.53 | 1 | 0.96 | 0.95 | 
OC[C@H]1O[C@@H](Nc2ccccc2)[C@H](O)[C@@H](O)[C@@H]1O | 1 | 0.92 | 0.97 | 0.77 | 
O=[N+]([O-])c1ccc(O[C@@H]2O[C@H](COS(=O)(=O)O)[C@@H](O)[C@H](O)[C@H]2O)cc1 | 0.64 | 0.77 | 0.83 | 0.68 | 
CO[C@H]1O[C@H](COS(=O)(=O)O)[C@@H](O)[C@H](O)[C@H]1O | 0.8 | 1 | 1.07 | 1.04 | 
O=S(=O)(O)OC[C@H]1O[C@@H](n2cc(-c3ccccc3)nn2)[C@H](O)[C@@H](O)[C@@H]1O | 0.98 | 0.9 | 0.76 | 0.97 | 
O=Cc1ccc(O[C@@H]2O[C@H](COS(=O)(=O)O)[C@@H](O)[C@H](O)[C@H]2O)cc1 | 1 | 1.06 | 0.81 | 0.87 | 
O=S(=O)(O)OCc1cccc(O[C@@H]2O[C@H](CO)[C@@H](O)[C@H](O)[C@H]2O)c1 | 0.59 | 0.8 | 0.98 | 0.85 | 
OC[C@H]1O[C@H](O[C@H]2O[C@H](CO)[C@@H](O)[C@H](O)[C@H]2O)[C@H](O)[C@@H](O)[C@@H]1O [TREHALOSE] | 0.98 | 1.01 | 0.97 | 0.88 | Ki [5]: > 10000 µM
NS(=O)(=O)OCc1cccc(N[C@@H]2O[C@H](CO)[C@@H](O)[C@H](O)[C@H]2O)c1 | 1.05 | 0.85 | 0.96 | 1 | 
CCCCCCCCc1ccc(O[C@@H]2O[C@H](COS(=O)(=O)O)[C@@H](O)[C@H](O)[C@H]2O)cc1 | 0.07 | 0.04 | 0.02 | 0.01 | Km [9]: 222 µM; Ki [5]: 60 to 61 µM; Km [10]: 428 µM; Vmax [11]: 0.343 µM/s; Vmax [12]: 0.495 µM/s; Vmax [13]: 0.183 µM/s; Km [14]: 336 µM; Ki [6]: 120 µM; Ki [7]: 180 µM; Ki [8]: 13 µM
CC(=O)Nc1ccc(O[C@@H]2O[C@H](COS(=O)(=O)O)[C@@H](O)[C@H](O)[C@H]2O)cc1 | 0.87 | 0.88 | 0.9 | 0.85 | 
O=S(=O)(O)OC[C@H]1O[C@@H](Oc2ccc(-c3ccccc3)cc2)[C@H](O)[C@@H](O)[C@@H]1O | 0.58 | 0.84 | 0.9 | 0.85 | Vmax [11]: 0.436 µM/s; Km [14]: 290 µM; Ki [7]: 1800 µM
O=Cc1ccccc1O[C@@H]1O[C@H](COS(=O)(=O)O)[C@@H](O)[C@H](O)[C@H]1O | 0.79 | 0.96 | 0.99 | 0.85 | 
O=S(=O)(O)OC[C@H]1O[C@@H](Oc2cccc(CO)c2)[C@H](O)[C@@H](O)[C@@H]1O | 0.69 | 0.46 | 0.63 | 0.77 | 
O=S(=O)(O)OC[C@H]1O[C@@H](Oc2ccc(CO)cc2)[C@H](O)[C@@H](O)[C@@H]1O | 0.68 | 0.67 | 0.76 | 0.79 | 
O=S(=O)(O)OC[C@H]1O[C@@H](Oc2ccc(F)c(F)c2)[C@H](O)[C@@H](O)[C@@H]1O | 0.74 | 0.92 | 0.88 | 0.89 | 
